The CC50 is the concentration that lowers cell viability or growth by half. Usually IC50 stands for the concentration that inhibits the measured activity by half. In general, inhibition refers to the share of the control response that was lost under treatment.

The values that follow come from ChEMBL document CHEMBL4699628, “Bivalent HIV-1 fusion inhibitors based on peptidomimetics” (Bioorg Med Chem, 2020).

Some results are limits rather than exact numbers.

Holding throughout (type): cell-based
A short description of series [1]: Cytotoxicity against human TZM-bl cells assessed as reduction in cell viability incubated for 48 hrs by CellTiter 96 aqueous nonradioactive cell proliferation assay. The method, boiled down:
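TZM-bl cells with serially diluted compounds, no virus, otherwise as in infection assay (48 h culture); viability read by CellTiter 96 non-radioactive cell proliferation assay.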

Series [2] in a line: Binding affinity to two PBDs of N36 trimer of gp41 in HIV1 NL4-3 infected in human TZM-bl cells assessed as inhibition of viral fusion incubated for 48 hrs by Steady-Glo luciferase assay. The following applies: Human immunodeficiency virus 1, NL4-3, TZM-bl.
The next series has as its system TZM-bl. Kind of series: Binding affinity to two PBDs of N36 trimer of gp41 in HIV1 NL4-3 infected in human TZM-bl cells assessed as inhibition of viral fusion at 50 uM incubated for 48 hrs by Steady-Glo luciferase assay. The following applies: Human immunodeficiency virus 1.

Take `O=C(O)C[C@H](NC(=O)CCC(=O)NCCOCCOCCOCCOCCOCCOCCOCCOCCOCCNC(=O)CCC(=O)N[C@@H](CC(=O)O)C(=O)Nc1ccc(C(=O)N[C@@H](Cc2c[nH]c3ccccc23)C(=O)O)cc1OCCc1c[nH]c2ccccc12)C(=O)Nc1ccc(C(=O)N[C@@H](Cc2c[nH]c3ccccc23)C(=O)O)cc1OCCc1c[nH]c2ccccc12`: the CC50 at 48 h in series [1] is > 50 µM. Moreover, the 50% inhibitory concentration (IC50) in series [2] is 36.3 µM.

As for `Cc1cn([C@H]2C[C@H](N=[N+]=[N-])[C@@H](CO)O2)c(=O)[nH]c1=O` [ZIDOVUDINE], the CC50 at 48 h in series [1] was > 100 µM. Also, the IC50 in series [2] stood at 0.118 µM.

Consider `N[C@@H](CC(=O)O)C(=O)Nc1ccc(C(=O)N[C@@H](Cc2c[nH]c3ccccc23)C(=O)O)cc1OCCc1c[nH]c2ccccc12`, for which, in series [1], the CC50 at 48 h was > 50 µM. Besides, the IC50 in series [2] was 1.6 µM.

On to `CC(C)C[C@H](NC(=O)c1ccc(NC(=O)[C@@H](N)Cc2c[nH]c3ccccc23)c(OCCc2c[nH]c3ccccc23)c1)C(=O)O`, for which the CC50 at 48 h in series [1] is > 50 µM. Also, the inhibition with TZM-bl amounted to 1%.

Turning to `CC(C)C[C@H](NC(=O)c1ccc(NC(=O)[C@H](Cc2c[nH]c3ccccc23)NC(=O)CCC(=O)NCCOCCOCCOCCOCCOCCOCCOCCNC(=O)CCC(=O)N[C@@H](Cc2c[nH]c3ccccc23)C(=O)Nc2ccc(C(=O)N[C@@H](CC(C)C)C(=O)O)cc2OCCc2c[nH]c3ccccc23)c(OCCc2c[nH]c3ccccc23)c1)C(=O)O`, in series [1], the CC50 at 48 h is > 50 µM. For the same molecule, the half-maximal inhibitory concentration (IC50) in series [2] was 17 µM.

On to `CC(C)C[C@H](NC(=O)c1ccc(NC(=O)[C@H](Cc2c[nH]c3ccccc23)NC(=O)CCC(=O)NCCOCCOCCOCCOCCOCCOCCOCCOCCOCCNC(=O)CCC(=O)N[C@@H](Cc2c[nH]c3ccccc23)C(=O)Nc2ccc(C(=O)N[C@@H](CC(C)C)C(=O)O)cc2OCCc2c[nH]c3ccccc23)c(OCCc2c[nH]c3ccccc23)c1)C(=O)O`, for which, in series [1], the CC50 at 48 h is > 50 µM. Besides, in series [2], the IC50 stood at 1.7 µM.

On to `COc1ccc(C[C@H](N)C(=O)Nc2ccc(C(=O)N[C@@H](Cc3c[nH]c4ccccc34)C(=O)O)cc2OCCc2c[nH]c3ccccc23)cc1`, for which the CC50 at 48 h in series [1] was > 50 µM. For the same molecule, the inhibition with TZM-bl was 0%.

As to `CC(C)C[C@H](NC(=O)c1ccc(NC(=O)[C@H](Cc2c[nH]c3ccccc23)NC(=O)CCC(=O)NCCOCCOCCOCCOCCOCCNC(=O)CCC(=O)N[C@@H](Cc2c[nH]c3ccccc23)C(=O)Nc2ccc(C(=O)N[C@@H](CC(C)C)C(=O)O)cc2OCCc2c[nH]c3ccccc23)c(OCCc2c[nH]c3ccccc23)c1)C(=O)O`, in series [1], the CC50 at 48 h was > 50 µM. Moreover, in series [2], the IC50 was determined as 17.3 µM.

As to `CC(C)C[C@H](NC(=O)c1ccc(NC(=O)[C@H](Cc2c[nH]c3ccccc23)NC(=O)CCC(=O)NCCOCCOCCOCCOCCOCCOCCOCCOCCOCCNC(=O)CCC(=O)O)c(OCCc2c[nH]c3ccccc23)c1)C(=O)O`, in series [1], the CC50 at 48 h was > 50 µM. Besides, the inhibition with TZM-bl amounted to 7%.

`CC(C)C[C@H](NC(=O)c1ccc(NC(=O)[C@H](Cc2c[nH]c3ccccc23)NC(=O)CCC(=O)NCCOCCOCCOCCOCCOCCOCCOCCOCCOCCOCCOCCNC(=O)CCC(=O)N[C@@H](Cc2c[nH]c3ccccc23)C(=O)Nc2ccc(C(=O)N[C@@H](CC(C)C)C(=O)O)cc2OCCc2c[nH]c3ccccc23)c(OCCc2c[nH]c3ccccc23)c1)C(=O)O`: the CC50 at 48 h in series [1] is > 50 µM. Moreover, the IC50 in series [2] is 15 µM.

Take `CC(C)C[C@H](NC(=O)c1ccc(NC(=O)[C@H](Cc2c[nH]c3ccccc23)NC(=O)CCC(=O)NCCOCCOCCOCCNC(=O)CCC(=O)N[C@@H](Cc2c[nH]c3ccccc23)C(=O)Nc2ccc(C(=O)N[C@@H](CC(C)C)C(=O)O)cc2OCCc2c[nH]c3ccccc23)c(OCCc2c[nH]c3ccccc23)c1)C(=O)O`: the CC50 at 48 h in series [1] is > 50 µM. Also, the IC50 in series [2] amounted to 22.8 µM.

In the case of `CC(C)C[C@H](NC(=O)c1ccc(NC(=O)[C@H](Cc2c[nH]c3ccccc23)NC(=O)CCC(=O)NCCOCCNC(=O)CCC(=O)N[C@@H](Cc2c[nH]c3ccccc23)C(=O)Nc2ccc(C(=O)N[C@@H](CC(C)C)C(=O)O)cc2OCCc2c[nH]c3ccccc23)c(OCCc2c[nH]c3ccccc23)c1)C(=O)O`, the CC50 at 48 h in series [1] was > 50 µM. Also, the IC50 in series [2] is 23.8 µM.

Turning to `COc1ccc(C[C@H](NC(=O)CCC(=O)NCCOCCOCCOCCOCCOCCOCCOCCOCCOCCNC(=O)CCC(=O)N[C@@H](Cc2ccc(OC)cc2)C(=O)Nc2ccc(C(=O)N[C@@H](Cc3c[nH]c4ccccc34)C(=O)O)cc2OCCc2c[nH]c3ccccc23)C(=O)Nc2ccc(C(=O)N[C@@H](Cc3c[nH]c4ccccc34)C(=O)O)cc2OCCc2c[nH]c3ccccc23)cc1`, in series [1], the CC50 at 48 h was > 50 µM. Also, in series [2], the IC50 worked out at 10.2 µM.
